Data from ChEMBL document CHEMBL3877293, “Synthesis and Antineoplastic Evaluation of Novel Unsymmetrical 1,3,4-Oxadiazoles” (J Med Chem, 2016).
Activity calls are given as the source filed them. The calls are words filed in the database; no cut-off is given here.

Experiments:
[1] = Antiproliferative activity against human HeLa cells after 72 hrs by XTT assay; assay type: functional, cell-based
Outline: (§1)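 Cells plated at 1500–2000 per well by doubling time, treated after 24 h with a concentration series in six triplicate wells, and incubated 72 h without a medium change. XTT reagent was then added for 4 h at 37 °C and absorbance read at 490 nm. IC50 is the concentration halving absorbance versus untreated cells. Experiments run in triplicate.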

HeLa [2] = test: Antiproliferative activity against human HeLa cells at 2 uM after 72 hrs by XTT assay; assay type: functional, cell-based
[3] = Antiproliferative activity against human RD cells after 72 hrs by XTT assay; assay type: functional, cell-based; outline: as §1
[4] = Antiproliferative activity against human NCI-H1299 cells after 72 hrs by XTT assay; assay type: functional, cell-based; settings: NCI-H1299, 72 h; outline: as §1
[5] = Antiproliferative activity against human A549 cells after 72 hrs by XTT assay; assay type: functional, cell-based; settings: A549, 72 h; outline: as §1
MCF7 [6] = test: Selectivity ratio of IC50 for human MCF7 cells to IC50 for human RD cells; assay type: functional
Outline: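 XTT viability: 1500–2000 cells/well plated by doubling time; compounds added after 24 h, then 72 h further culture without medium change. XTT reagent 4 h at 37 °C, absorbance read at 490 nm. IC50 is the concentration halving absorbance versus untreated cells; triplicate experiments. Ratio is MCF7 IC50 divided by IC50 in the named line.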

[7] = Cell cycle arrest in human HeLa cells assessed as G1 phase accumulation at 1 uM after 8 hrs by propidium iodide staining based flow cytometry (reference value: 62.7%); assay type: functional
[8] = Cell cycle arrest in human MCF7 cells assessed as G1 phase accumulation at 1 uM after 24 hrs by propidium iodide staining based flow cytometry (reference value: 54.1 +/- 1.52%); assay type: functional
[9] = Cell cycle arrest in human MCF7 cells assessed as G2/M phase accumulation at 1 uM after 24 hrs by propidium iodide staining based flow cytometry (reference value: 24.2 +/- 1.62%); assay type: functional
[10] = Cell cycle arrest in human NCI-H1299 cells assessed as S phase accumulation at 1 uM after 24 hrs by propidium iodide staining based flow cytometry (reference value: 16.4 +/- 1.76%); assay type: functional
[11] = Cell cycle arrest in human NCI-H1299 cells assessed as G2/M phase accumulation at 1 uM after 24 hrs by propidium iodide staining based flow cytometry (reference value: 22.2 +/- 1.74%); assay type: functional
[12] = Cell cycle arrest in human T98G cells assessed as G2/M phase accumulation at 1 uM after 24 hrs by propidium iodide staining based flow cytometry (reference value: 8.8 +/- 0.93%); assay type: functional
[13] = Cell cycle arrest in human SH-SY5Y cells assessed as subG1 phase accumulation at 1 uM after 24 hrs by propidium iodide staining based flow cytometry relative to DMSO control; assay type: functional
[14] = Cell cycle arrest in human SH-SY5Y cells assessed as S phase accumulation at 1 uM after 24 hrs by propidium iodide staining based flow cytometry (reference value: 14.3 +/- 1.52%); assay type: functional
[15] = Cell cycle arrest in human SK-N-AS cells assessed as G1 phase accumulation at 1 uM after 24 hrs by propidium iodide staining based flow cytometry (reference value: 51.5 +/- 1.39%); assay type: functional
[16] = Cell cycle arrest in human A549 cells assessed as S phase accumulation at 1 uM after 24 hrs by propidium iodide staining based flow cytometry (reference value: 7.6 +/- 0.63%); assay type: functional
[17] = Cell cycle arrest in human NB-1 cells assessed as G1 phase accumulation at 1 uM after 24 hrs by propidium iodide staining based flow cytometry (reference value: 75%); settings: nb1, 24 h
[18] = Cell cycle arrest in human NB-1 cells assessed as S phase accumulation at 1 uM after 24 hrs by propidium iodide staining based flow cytometry (reference value: 3.8%); settings: nb1, 24 h
[19] = Cell cycle arrest in human NB-1 cells assessed as G2/M phase accumulation at 1 uM after 24 hrs by propidium iodide staining based flow cytometry (reference value: 21.2%); settings: nb1, 24 h
[20] = Cell cycle arrest in human NB-1 cells assessed as G1 phase accumulation at 1 uM after 48 hrs by propidium iodide staining based flow cytometry (reference value: 85.9%); settings: nb1, 48 h
[21] = Cell cycle arrest in human NB-1 cells assessed as G2/M phase accumulation at 1 uM after 72 hrs by propidium iodide staining based flow cytometry (reference value: 15.8%); settings: nb1, 72 h
[22] = Cell cycle arrest in human NB1 hTERT cells assessed as G1 phase accumulation at 1 uM after 48 hrs by propidium iodide staining based flow cytometry (reference value: 62.5%); assay type: functional
[23] = Cell cycle arrest in human NB1 hTERT cells assessed as G2/M phase accumulation at 1 uM after 48 hrs by propidium iodide staining based flow cytometry (reference value: 27.2%); assay type: functional
[24] = Cell cycle arrest in human NB1 hTERT cells assessed as G2/M phase accumulation at 1 uM after 72 hrs by propidium iodide staining based flow cytometry (reference value: 23.9%); assay type: functional
MCF7 [25] = test: Disruption of beta-tubulin network in human MCF7 cells assessed as induction of micronucleated cells at 1 uM after 24 hrs by DAPI staining based immunofluorescence microscopic analysis; assay type: cell-based
Outline: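 Cells seeded on glass coverslips (1 x 10^5/well), treated 24 h, fixed in 4% paraformaldehyde 15 min, permeabilized with 0.5% Triton X-100, blocked in 5% BSA/PBS, stained overnight at 4 °C with anti-β-tubulin (1:200) then fluorescent secondary antibody; nuclei counterstained with DAPI; microtubule organization and nuclear morphology examined by fluorescence microscopy.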

A549 = test: Increase in p53 expression in human A549 cells at 1 uM after 24 hrs by immunoblot method relative to control; assay type: functional
Outline: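 After 24 h treatment at 1 μM, cells lysed in Tris pH 8/NaCl/glycerol/NP-40/EDTA buffer with protease inhibitors. Equal lysate amounts run on 10% SDS gels, blotted to nitrocellulose, probed for p53 with GAPDH as loading control, detected by enhanced chemiluminescence. Bands quantified by densitometry against GAPDH and compared with untreated cells; three independent experiments.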

HeLa [26] = test: Induction of apoptosis in human HeLa cells assessed as early apoptotic cells at 5 uM after 48 hrs by Annexin-V FITC/propidium iodide staining based flow cytometry (reference value: 1.6%); assay type: functional
HeLa [27] = test: Induction of apoptosis in human HeLa cells assessed as late apoptotic cells at 5 uM after 48 hrs by Annexin-V FITC/propidium iodide staining based flow cytometry (reference value: 4.9%); assay type: functional
[28] = Induction of apoptosis in human NB-1 cells assessed as live cells at 5 uM after 72 hrs by Annexin-V FITC/propidium iodide staining based flow cytometry (reference value: 93.3%); assay type: cell-based, NB1; settings: read-out: Activity
[29] = Induction of apoptosis in human NB-1 cells assessed as early apoptotic cells at 5 uM after 72 hrs by Annexin-V FITC/propidium iodide staining based flow cytometry (reference value: 3.2%); assay type: cell-based; settings: nb1, 72 h
[30] = Induction of apoptosis in human NB1 hTERT cells assessed as live cells at 5 uM after 72 hrs by Annexin-V FITC/propidium iodide staining based flow cytometry (reference value: 93.2%); assay type: functional
[31] = Antiproliferative activity against human MRC5-SV1 S40 cells after 72 hrs by XTT assay; assay type: functional, cell-based; outline: as §1

Question: For Cc1[nH]c2c(c1-c1nnc(-c3ccccc3)o1)Cc1ccccc1-2, which IC50 [1] is on record?
Answer: 50 nM

Question: What about the Activity (HeLa [2]) of the same compound?
Answer: Active

Question: What about the IC50 [3] of the same compound?
Answer: 60 nM

Question: What about the IC50 [4] of the same compound?
Answer: 120 nM

Question: What about the IC50 [5] of the same compound?
Answer: 240 nM

Question: What about the “Ratio IC50” value (MCF7 [6]) of the same compound?
Answer: 28 - 34

Question: What about the Activity [7] of the same compound?
Answer: 32.5%

Question: What about the Activity [8] of the same compound?
Answer: 15.7 to 30.1%

Question: And the Activity [9]?
Answer: 59.5 to 78.1%

Question: What about the Activity [10] of the same compound?
Answer: 7.6%

Question: And the Activity [11]?
Answer: 74.6%

Question: What about the Activity [12] of the same compound?
Answer: 65.9%

Question: And the Activity [13]?
Answer: 15.7%

Question: And the Activity [14]?
Answer: 15.6%

Question: And the Activity [15]?
Answer: 10.8%

Question: And the Activity [16]?
Answer: 9.5%

Question: And the Activity [17]?
Answer: 73%

Question: And the Activity [18]?
Answer: 3.2%

Question: What about the Activity [19] of the same compound?
Answer: 23.8%

Question: What about the Activity [20] of the same compound?
Answer: 82.6%

Question: What about the Activity [21] of the same compound?
Answer: 18.1%

Question: And the Activity [22]?
Answer: 41.1%

Question: What about the Activity [23] of the same compound?
Answer: 23.1%

Question: What about the Activity [24] of the same compound?
Answer: 20.8%

Question: And the Activity (MCF7 [25])?
Answer: Active

Question: What about the “fold change (FC)” value (A549) of the same compound?
Answer: 2 - 3

Question: And the Activity (HeLa [26])?
Answer: 4.6%

Question: What about the Activity (HeLa [27]) of the same compound?
Answer: 85.1%

Question: What about the viability at 72 h, 5 µM [28] of the same compound?
Answer: 86.6%

Question: And the Activity [29]?
Answer: 4.2%

Question: And the Activity [30]?
Answer: 81%

Question: And the IC50 [31]?
Answer: 130 nM
